Structures are written as SMILES. Activity calls are given as the source filed them. The calls are words filed in the database; no cut-off is given here.

Experiment [1] relates to RT-112. Kind of experiment: Mito-toxicity in mitochondria isolated from human RT112 cells assessed as increase in cytochrome C release at 100 uM incubated for 1 hr and measured after 1 to 4 hrs incubation in preservative buffer by Western blot analysis. It counts as functional.
For experiment [2], the system named is RT-112. Kind of experiment: Induction of mitochondrial membrane depolarization in human RT112 cells at 100 uM incubated for 1 hr and measured after 2 hrs recovery time by JC-1 staining based confocal microscopy. In kind it is functional, cell-based. The method in brief: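 RT112 cells plated on glass-bottom dishes and incubated overnight. They were treated for 45 min, then JC-1 (final 10 μg/mL) was added to the medium for a further 15 min. Live cells were imaged by confocal microscopy (ex 485 nm; em 530 and 590 nm) every 15 min for 6 h. Red polarized versus green depolarized mitochondria were scored, with CCCP as positive control.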

As to `N#CC(C#N)=NNc1cccc(Cl)c1`, the outcome in experiment [1] and in experiment [2] was Active.
